Measurements taken from ChEMBL document CHEMBL1138346, “BINOL-amino acid conjugates as triggerable carriers of DNA-targeted potent photocytotoxic agents” (J Med Chem, 2007).
Calls of active or inactive are those of the source. The rule behind the calls is not given here.

Assays:
LoVo [1] = assay: Photocytotoxicity against UV irradiated human LoVo cells after 24 hrs by MTT assay; format: functional, cell-based
Method in brief: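 LoVo cells in DMEM/F-12 1:1 with 10% FBS, plated at 1.75 × 10^4 cells/well overnight. Exposed 24 h to 12 nM–200 µM compound (DMSO, 1% final), washed, fresh medium, irradiated 30 min at 360 nm, then 24 h at 37 °C. MTT absorbance at 540 nm, survival relative to solvent controls; EC50 from mean of three experiments in triplicate.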

LoVo [2] = assay: Cytotoxicity against human LoVo cells after 24 hrs by MTT assay; format: functional
Method in brief: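 Dark cytotoxicity (CC50), LoVo human colorectal adenocarcinoma in DMEM/F-12 1:1 with 10% FBS, 37 °C, 5% CO2. 1.75 × 10^4 cells/well plated overnight; compound 12 nM–200 µM in DMSO (1% final) for 24 h, then washed and fresh medium, kept in dark 24 h more at 37 °C. MTT read at 540 nm; mean of three experiments in triplicate.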

[3] = Induction of pBR322 cross-linking after irradiation by alkaline agarose gel assay; conditions: Escherichia coli
Method in brief: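 pBR322 (0.5 µg/sample) with compound 0.62–80 µM (DMSO stock diluted in water), 50 mM phosphate pH 7.5, irradiated on ice 20 min at 360 nm, 120 W. Run on 1% alkaline agarose (50 mM NaOH, 1 mM EDTA), 12 V, 15–16 h, ethidium bromide stain. Value is lowest concentration giving interstrand cross-link band.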

Escherichia coli [4] = assay: Induction of pBR322 cross-linking in absence of irradiation by alkaline agarose gel assay
[5] = Partition coefficient, log P of the compound; format: physicochemical; conditions: octanol/water
Method in brief: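 Calculated log P of neutral form by Crippen fragmentation method.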

Escherichia coli [6] = assay: Induction of pBR322 cross-linking after irradiation at 20 mM at pH 5.5 by alkaline agarose gel assay
LoVo [7] = assay: Selectivity index, ratio of CC50 for LoVo cells to EC50 for UV irradiated LoVo cells; format: functional, Homo sapiens
Method in brief: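 Ratio CC50/EC50 in LoVo cells; both from MTT after 24 h compound exposure (12 nM–200 µM, 1% DMSO), then 24 h more either in the dark or after 30 min irradiation at 360 nm. Mean of three triplicate experiments.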

[8] = Homo sapiens, LoVo, light or radiation study, 24 h

| SMILES | Minimum concentration for DNA interstrand cross-linking [3] | Activity (Escherichia coli [4]) | logP [5] | Activity (Escherichia coli [6]) | EC50 (LoVo [1]; [8]) | CC50 (LoVo [2]) | Ratio CC50/EC50 (LoVo [7]) | EC50 (LoVo [1]; lovo) |
| --- | --- | --- | --- | --- | --- | --- | --- | --- |
| NCCCC[C@H](NCc1cc2ccccc2c(-c2c(O)c(CN[C@@H](CCCCN)C(=O)O)cc3ccccc23)c1O)C(=O)O | 20 µM | inactive | 3.34 | Active | > 200 µM | > 200 µM | – | – |
| COC(=O)[C@@H]1CCCN1Cc1cc2ccccc2c(-c2c(O)c(CN3CCC[C@H]3C(=O)OC)cc3ccccc23)c1O (stereo in doubt; (R,S,S)-5) [listing 1 of 2 here] | – | – | – | – | 0.23 µM | > 200 µM | >860 | – |
| COC(=O)[C@@H]1CCCN1Cc1cc2ccccc2c(-c2c(O)c(CN3CCC[C@H]3C(=O)OC)cc3ccccc23)c1O (stereo in doubt; (R,S,S)-5) [listing 2 of 2 here] | 20 µM | inactive | – | – | – | – | – | – |
| O=C(O)[C@@H]1CCCN1Cc1cc2ccccc2c(-c2c(O)c(CN3CCC[C@H]3C(=O)O)cc3ccccc23)c1O (stereo in doubt; (R,S,S)-6) [listing 1 of 2 here] | – | – | – | – | > 200 µM | > 200 µM | – | – |
| COC(=O)[C@@H]1CCCN1Cc1cc2ccccc2c(-c2c(O)c(CN3CCC[C@H]3C(=O)OC)cc3ccccc23)c1O (stereo in doubt; (S,S,S)-5) [listing 1 of 2 here] | – | – | 4.81 | – | – | – | >900 | 0.22 µM |
| COC(=O)[C@@H]1CCCN1Cc1cc2ccccc2c(-c2c(O)c(CN3CCC[C@H]3C(=O)OC)cc3ccccc23)c1O (stereo in doubt; (S,S,S)-5) [listing 2 of 2 here] | 20 µM | inactive | – | – | – | – | – | – |
| O=C(O)[C@@H]1CCCN1Cc1cc2ccccc2c(-c2c(O)c(CN3CCC[C@H]3C(=O)O)cc3ccccc23)c1O (stereo in doubt; (S,S,S)-6) [listing 2 of 2 here] | 2.5 µM | inactive | – | Active | – | – | – | – |
| Cc1cc2cc3c(C)cc(=O)oc3c(C)c2o1 [TRIOXSALEN] | < 0.5 µM | inactive | 2.44 | – | 0.94 µM | > 200 µM | >210 | – |

Second part, led by results:

| Minimum concentration for DNA interstrand cross-linking [3] | Activity (Escherichia coli [4]) | logP [5] | Activity (Escherichia coli [6]) | SMILES | EC50 (LoVo [1]; [8]) | CC50 (LoVo [2]) | Ratio CC50/EC50 (LoVo [7]) | EC50 (LoVo [1]; lovo) |
| --- | --- | --- | --- | --- | --- | --- | --- | --- |
| 1.25 µM | inactive | – | – | C[N+](C)(C)Cc1cc2ccccc2c(-c2c(O)c(C[N+](C)(C)C)cc3ccccc23)c1O | > 200 µM | > 200 µM | – | – |
| 5 µM | inactive | 6.15 | – | COC(=O)[C@@H](NCc1cc2ccccc2c(-c2c(O)c(CN[C@H](C(=O)OC)C(C)C)cc3ccccc23)c1O)C(C)C | 0.13 µM | 14 µM | 108 | – |
| > 40 µM | inactive | 4.38 | – | COC(=O)[C@H](C)NCc1cc2ccccc2c(-c2c(O)c(CN[C@@H](C)C(=O)OC)cc3ccccc23)c1O | 4 µM | 1.5 µM | 0.4 | – |
| 2.5 µM | inactive | – | Active | O=C(O)[C@@H]1CCCN1Cc1cc2ccccc2c(-c2c(O)c(CN3CCC[C@H]3C(=O)O)cc3ccccc23)c1O (stereo in doubt; (R,S,S)-6) [listing 2 of 2 here] | – | – | – | – |
| – | – | 4.28 | – | O=C(O)[C@@H]1CCCN1Cc1cc2ccccc2c(-c2c(O)c(CN3CCC[C@H]3C(=O)O)cc3ccccc23)c1O (stereo in doubt; (S,S,S)-6) [listing 1 of 2 here] | – | – | – | – |
